Measurements taken from ChEMBL document CHEMBL1147967, “Prodrug-based design, synthesis, and biological evaluation of N-benzenesulfonylpiperidine derivatives as novel, orally active factor Xa inhibitors” (Bioorg Med Chem, 2007).

Columns and labels:
Homo sapiens [1] = species: Homo sapiens; assay: Selectivity for human factor 10a over human trypsin
Homo sapiens [2] = species: Homo sapiens; assay: Selectivity for human factor 10a over human thrombin
Coagulation factor X = Coagulation factor X (Homo sapiens, UniProt P00742); assay: Inhibition of human factor 10a
Sequence of Coagulation factor X (P00742 41-179 limits assumed): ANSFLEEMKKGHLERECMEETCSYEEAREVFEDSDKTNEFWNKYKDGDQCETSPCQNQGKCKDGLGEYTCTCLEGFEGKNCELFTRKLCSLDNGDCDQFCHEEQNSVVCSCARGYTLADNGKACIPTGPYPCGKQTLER
Sequence of Coagulation factor X (P00742 235-488 limits assumed): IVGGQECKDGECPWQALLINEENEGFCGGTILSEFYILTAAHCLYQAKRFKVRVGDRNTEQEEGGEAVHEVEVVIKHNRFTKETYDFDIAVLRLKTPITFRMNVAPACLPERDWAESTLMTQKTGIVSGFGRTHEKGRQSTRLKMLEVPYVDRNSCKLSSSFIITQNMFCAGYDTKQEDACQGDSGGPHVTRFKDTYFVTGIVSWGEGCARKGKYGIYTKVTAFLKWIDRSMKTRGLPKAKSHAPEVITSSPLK

Mus musculus = assay: Anticoagulant activity in ICR mouse plasma assessed as PT-prolongation at 100 mg/kg, po after 0.5 hrs relative to control; type: functional
Method in brief: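 Male ICR mice (20–35 g), fasted overnight, were given compound orally by gastric tube at 100 mg/kg as a suspension in 0.5% methylcellulose. At 0.5 h, blood was drawn from the abdominal vena cava into 3.8% citrate, and platelet-poor plasma was prepared by centrifugation. PT was measured and expressed as percent change versus vehicle or normal plasma, mean ± SEM, n = 3.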

Trypsin = Trypsin (Homo sapiens, UniProt P07477+P07478+P35030); assay: Inhibition of human trypsin; type: protein assay
Plasma [3] = assay: Anticoagulant activity in mouse plasma assessed as concentration required to double prothrombin time; type: functional
Method in brief: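 Pooled citrated mouse plasma was incubated with diluted compound for 1 min at 37 °C. Brain thromboplastin PT reagent was then added to start clotting, and clot time was read on a coagulometer. The concentration doubling clotting time (CT₂) was estimated from each individual dose–response curve.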

Plasma [4] = assay: Anticoagulant activity in human plasma assessed as concentration required to double prothrombin time; type: functional
Prothrombin = Prothrombin (Homo sapiens, UniProt P00734); assay: Inhibition of human thrombin

Row | Selectivity ratio (Homo sapiens [1]) | Selectivity ratio (Homo sapiens [2]) | IC50 (Coagulation factor X) | IC50 (Trypsin) | IC50 (Prothrombin) | SMILES | Activity (Mus musculus) | Activity (Plasma [3]) | Activity (Plasma [4])
1 | – | – | 200 nM | – | – | CS(=O)(=O)N(Cc1ccc2ccc(C(=N)N)cc2c1)C1CCN(S(=O)(=O)c2cccc(-c3ccccc3)c2)CC1 | – | – | –
2 | > 100 | > 7000 | 8.1 nM | 3700 nM | > 100000 nM | COc1ccc(OC)c(S(=O)(=O)N2CCC(N(Cc3ccc4ccc(C(=N)N)cc4c3)C(=O)CC(=O)O)CC2)c1 | – | 1.6 µM | 0.56 µM
3 | > 100 | > 7000 | 39 nM | – | – | COc1ccc(Cl)cc1S(=O)(=O)N1CCC(N(Cc2ccc3ccc(C(=N)N)cc3c2)S(C)(=O)=O)CC1 | – | – | –
4 | > 100 | > 7000 | 12 nM | 2500 nM | > 100000 nM | COc1ccc(OC)c(S(=O)(=O)N2CCC(N(Cc3ccc4ccc(C(=N)N)cc4c3)C(C)=O)CC2)c1 | – | – | –
5 | > 100 | > 7000 | 13 nM | 6000 nM | > 100000 nM | COc1ccc(OC)c(S(=O)(=O)N2CCC(N(C/C=C/c3cccc(C(=N)N)c3)C(=O)CC(=O)O)CC2)c1 | 104% | 1.4 µM | 0.55 µM
6 | > 100 | > 7000 | 190 nM | – | – | CS(=O)(=O)N(Cc1ccc2ccc(C(=N)N)cc2c1)C1CCN(S(=O)(=O)c2ccc(Cl)c(Cl)c2)CC1 | – | – | –
7 | > 100 | > 7000 | – | – | – | CCOC(=O)CC(=O)N(Cc1ccc2ccc(/C(N)=N\O)cc2c1)C1CCN(S(=O)(=O)c2cc(OC)ccc2OC)CC1 | 109% | – | –
8 | – | – | 170 nM | – | – | CS(=O)(=O)N(Cc1ccc2ccc(C(=N)N)cc2c1)C1CCN(S(=O)(=O)c2cccc(C#N)c2)CC1 | – | – | –
9 | > 100 | > 7000 | 950 nM | – | – | Cc1ccccc1S(=O)(=O)N1CCC(N(Cc2ccc3ccc(C(=N)N)cc3c2)S(C)(=O)=O)CC1 | – | – | –
10 | – | – | 100 nM | – | – | CS(=O)(=O)N(Cc1ccc2ccc(C(=N)N)cc2c1)C1CCN(S(=O)(=O)c2cc(Cl)sc2Cl)CC1 | – | – | –
11 | > 100 | > 7000 | 58 nM | – | – | COc1ccc(C)cc1S(=O)(=O)N1CCC(N(Cc2ccc3ccc(C(=N)N)cc3c2)S(C)(=O)=O)CC1 | – | – | –

Second part, the compound before the results:

Row | SMILES | Selectivity ratio (Homo sapiens [1]) | Selectivity ratio (Homo sapiens [2]) | IC50 (Coagulation factor X) | IC50 (Trypsin) | IC50 (Prothrombin) | Activity (Mus musculus) | Activity (Plasma [3]) | Activity (Plasma [4])
12 | CS(=O)(=O)N(Cc1ccc2ccc(C(=N)N)cc2c1)C1CCN(S(=O)(=O)c2cccc(F)c2)CC1 | > 100 | > 7000 | 800 nM | – | – | – | – | –
13 | CS(=O)(=O)N1CCC(N(Cc2ccc3ccc(C(=N)N)cc3c2)S(C)(=O)=O)CC1 | > 100 | > 7000 | > 100000 nM | – | – | – | – | –
14 | CS(=O)(=O)N(Cc1ccc2ccc(C(=N)N)cc2c1)C1CCN(Cc2cccc(Cl)c2)CC1 | > 100 | > 7000 | 1700 nM | – | – | – | – | –
15 | CCOC(=O)CS(=O)(=O)N(Cc1ccc2ccc(/C(N)=N\O)cc2c1)C1CCN(S(=O)(=O)c2cc(OC)ccc2OC)CC1 | – | – | – | – | – | 101% | – | –
16 | CS(=O)(=O)N(Cc1ccc2ccc(C(=N)N)cc2c1)C1CCN(S(=O)(=O)c2ccccc2Cl)CC1 | > 100 | > 7000 | 350 nM | – | – | – | – | –
17 | CS(=O)(=O)N(Cc1ccc2ccc(C(=N)N)cc2c1)C1CCNCC1 | > 100 | > 7000 | > 100000 nM | – | – | – | – | –
18 | CS(=O)(=O)N(Cc1ccc2ccc(C(=N)N)cc2c1)C1CCN(S(=O)(=O)c2cc(Cl)ccc2Cl)CC1 | – | – | 65 nM | – | – | – | – | –
19 | COc1ccc(OC)c(S(=O)(=O)N2CCC(N(C/C=C/c3cccc(C(=N)N)c3)S(=O)(=O)CC(=O)O)CC2)c1 | > 100 | > 7000 | 10 nM | 5300 nM | > 100000 nM | – | 1.2 µM | 0.47 µM
20 | CS(=O)(=O)N(Cc1ccc2ccc(C(=N)N)cc2c1)C1CCN(S(=O)(=O)c2ccccc2)CC1 | – | – | 850 nM | – | – | – | – | –
21 | COc1ccc(OC)c(S(=O)(=O)N2CCC(N(Cc3ccc4ccc(C(=N)N)cc4c3)S(=O)(=O)CC(=O)O)CC2)c1 | > 100 | > 7000 | 13 nM | 2700 nM | > 100000 nM | – | 1.7 µM | 0.55 µM
22 | CS(=O)(=O)N(Cc1ccc2ccc(C(=N)N)cc2c1)C1CCN(S(=O)(=O)c2cccc(Cl)c2Cl)CC1 | > 100 | > 7000 | 560 nM | – | – | – | – | –
23 | COc1ccc(OC)c(S(=O)(=O)N2CCC(N(C)Cc3ccc4ccc(C(=N)N)cc4c3)CC2)c1 | – | – | 590 nM | – | – | – | – | –
24 | CS(=O)(=O)N(Cc1ccc2ccc(C(=N)N)cc2c1)C1CCN(C(=O)c2cccc(Cl)c2)CC1 | > 100 | > 7000 | > 100000 nM | – | – | – | – | –
25 | CS(=O)(=O)N(Cc1ccc2ccc(C(=N)N)cc2c1)C1CCN(S(=O)(=O)c2cccc(Cl)c2)CC1 | – | – | 49 nM | – | – | – | – | –
26 | CS(=O)(=O)N(Cc1ccc2ccc(C(=N)N)cc2c1)C1CCN(c2ccncc2)CC1 | – | – | 90 nM | – | – | – | – | –
27 | CS(=O)(=O)N(Cc1ccc2ccc(C(=N)N)cc2c1)C1CCN(Cc2cccc(C#N)c2)CC1 | > 100 | > 7000 | 2300 nM | – | – | – | – | –
28 | Cc1ccc(S(=O)(=O)N2CCC(N(Cc3ccc4ccc(C(=N)N)cc4c3)S(C)(=O)=O)CC2)cc1 | > 100 | > 7000 | > 100000 nM | – | – | – | – | –
29 | CS(=O)(=O)N(Cc1ccc2ccc(C(=N)N)cc2c1)C1CCN(S(=O)(=O)c2ccc(Cl)cc2)CC1 | – | – | 1600 nM | – | – | – | – | –
30 | CS(=O)(=O)N(Cc1ccc2ccc(C(=N)N)cc2c1)C1CCN(S(=O)(=O)c2c(Cl)cccc2Cl)CC1 | > 100 | > 7000 | > 100000 nM | – | – | – | – | –
31 | CC(=N)N1CC[C@H](Oc2ccc([C@H](Cc3ccc4ccc(C(=N)N)cc4c3)C(=O)O)cc2)C1 [DX-9065A] | – | – | – | 3200 nM | – | 151% | 4.9 µM | 0.55 µM
32 | Cc1cccc(S(=O)(=O)N2CCC(N(Cc3ccc4ccc(C(=N)N)cc4c3)S(C)(=O)=O)CC2)c1 | – | – | 250 nM | – | – | – | – | –
33 | CCOC(=O)CS(=O)(=O)N(C/C=C/c1cccc(/C(N)=N\O)c1)C1CCN(S(=O)(=O)c2cc(OC)ccc2OC)CC1 | > 100 | > 7000 | – | – | – | 116% | – | –
34 | COc1ccc(OC)c(S(=O)(=O)N2CCC(N(Cc3ccc4ccc(C(=N)N)cc4c3)S(C)(=O)=O)CC2)c1 | > 100 | > 7000 | 11 nM | 1100 nM | > 100000 nM | – | – | –
35 | CCOC(=O)CC(=O)N(C/C=C/c1cccc(/C(N)=N\O)c1)C1CCN(S(=O)(=O)c2cc(OC)ccc2OC)CC1 | > 100 | > 7000 | – | – | – | 187% | – | –
36 | CS(=O)(=O)N(Cc1ccc2ccc(C(=N)N)cc2c1)C1CCN(C(=O)c2cccc(C#N)c2)CC1 | > 100 | > 7000 | > 100000 nM | – | – | – | – | –
